Consider 29 compounds from ChEMBL document CHEMBL4828710, “Lead optimization to improve the antiviral potency of 2-aminobenzamide derivatives targeting HIV-1 Vif-A3G axis” (Eur J Med Chem, 2021).

For data set [1], the system named is Human immunodeficiency virus 1. The experiment in a line: Antiviral activity against HIV13B infected in human H9 cells assessed as p24 level incubated for 7 days by ELISA. The data set is classed as functional, organism-based. Conditions: Human immunodeficiency virus 1, 3B, H9, 168 h. The gist of the method:
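H9 cells were infected with HIV-1 IIIB at MOI 0.03 for 2 h, washed three times and resuspended in RPMI-1640. Infected cells (4 × 10⁴/well) were cultured with serially diluted compound at 37 °C in 5% CO₂ for 7 days. Supernatant p24 was measured by in-house ELISA, and EC50 was calculated.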
A general note: An ELISA detects its analyte on a solid surface through an enzyme-linked reagent.

The test system of data set [2] is H9. Briefly: Cytotoxicity against human H9 cells assessed as cell viability incubated for 7 days by MTT colorimetric assay. The data set is classed as functional. The settings on record: H9, 168 h, time 7 day. The gist of the method:
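H9 cells (2 × 10⁵/well) were incubated with varying compound concentrations in RPMI-1640 with 10% FBS at 37 °C in 5% CO₂ for seven days. Viability was read by MTT colorimetric assay, and CC50 was calculated.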

Data set [3] is described as follows: Therapeutic index, ratio of CC50 for cytotoxicity against human H9 cells to EC50 for antiviral activity against HIV13B. Type of data set: toxicity, cell-based. The settings on record: read-out: TI. The gist of the method:
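TI = CC50/EC50. For EC50, H9 cells were infected with HIV-1 IIIB at MOI 0.03 for 2 h, washed three times, plated at 4 × 10⁴ cells/well with serial compound dilutions, and kept 7 days at 37 °C, 5% CO₂; supernatant p24 was read by in-house ELISA. For CC50, uninfected H9 cells at 2 × 10⁵/well in RPMI-1640 with 10% FBS were kept 7 days, then read by MTT.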

Data set [4] has as its system Human immunodeficiency virus 1. Briefly: Antiviral activity against IN resistant HIV1 pYU2G14OS/Q148H infected in human TZM-bl cells assessed as inhibition of replication for 48 hrs by microplate reader method. The data set is classed as functional, organism-based. The settings on record: Human immunodeficiency virus 1, pYU2G14OS/Q148H.
Data set [5] concerns H9. Briefly: Reduction in HIV1 Vif expression in HIV1 infected human H9 cells assessed as for 48 hrs by western blotting analysis. The data set is classed as functional, cell-based. The settings on record: Human immunodeficiency virus 1, dose 2-50 µM. The gist of the method:
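Cells were exposed to the compound at […] at 37 °C for 48 h, then washed with ice-cold PBS and lysed in RIPA buffer. A3G-HA and Vif were resolved by SDS-PAGE and transferred to PVDF. Blots were probed overnight at 4 °C with primary antibodies, then 2 h at room temperature with HRP secondary antibodies. Bands were visualized by chemiluminescence on X-ray film.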
For orientation: In western blotting, separated proteins are transferred to a membrane and probed.

In data set [6] the test system is Human immunodeficiency virus 1. Briefly: Antiviral activity against NRTI resistant HIV1-4755-5 infected in human TZM-bl cells assessed as inhibition of replication for 48 hrs by microplate reader method. The data set is classed as functional, organism-based. Conditions: Human immunodeficiency virus 1, 4755-5, TZM-bl.
In data set [7] the test system is Human immunodeficiency virus 1. The experiment in a line: Antiviral activity against PI resistant HIV-1 L70R/M461/L63P/V82T/184V infected in human TZM-bl cells assessed as inhibition of replication for 48 hrs by microplate reader method. The data set is classed as functional, organism-based. Conditions: Human immunodeficiency virus 1, L70R/M461/L63P/V82T/184V.

The target in data set [8] is Virion infectivity factor (Human immunodeficiency virus type 1 group M subtype B (isolate NY5)(HIV-1)) (UniProt P12504). The experiment in a line: Reversal of HIV1 Vif mediated A3G degradation in HIV1 infected human H9 cells for 48 hrs by western blotting analysis. Type of data set: cell-based. The settings on record: Human immunodeficiency virus 1. The gist of the method:
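Cells expressing A3G-HA and Vif were treated with compound at 50, 10 and 2 (three concentrations) at 37 °C for 48 h. They were then washed in ice-cold PBS and lysed in RIPA. A3G-HA and Vif were detected by SDS-PAGE, PVDF transfer, primary antibodies overnight at 4 °C, and HRP secondary for 2 h at room temperature, with chemiluminescence on X-ray film.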

For data set [9], the system named is Human immunodeficiency virus. Briefly: Antiviral activity against FI resistant HIV PNL4-3-3gp41(364)V38A N42T infected in human TZM-bl cells assessed as inhibition of replication for 48 hrs by microplate reader method. The data set is classed as functional, organism-based.
Data set [10] concerns Human immunodeficiency virus 1. The experiment in a line: Antiviral activity against NNRTI resistant HIV1 A17 infected in human TZM-bl cells assessed as inhibition of replication for 48 hrs by microplate reader method. The data set is classed as functional, organism-based. Conditions: Human immunodeficiency virus 1, A17, TZM-bl.

The source made the active and inactive calls. No cut-off for these calls is given here.

Virion infectivity factor (Human immunodeficiency virus type 1 group M subtype B (isolate NY5)(HIV-1)), sequence (P12504 whole entry): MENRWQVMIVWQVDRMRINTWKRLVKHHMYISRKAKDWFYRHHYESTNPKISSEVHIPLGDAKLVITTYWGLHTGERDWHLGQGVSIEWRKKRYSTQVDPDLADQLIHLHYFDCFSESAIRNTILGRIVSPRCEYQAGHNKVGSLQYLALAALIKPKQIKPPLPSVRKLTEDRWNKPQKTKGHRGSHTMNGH

With `COc1ccc(O)cc1NC(=O)c1c(N)cccc1Sc1ccc([N+](=O)[O-])cc1`, the EC50 (in general, the concentration at which the effect is half-maximal) in data set [1] turned out to be 0.47 µM. For the same compound, the CC50 (usually the concentration giving 50% cytotoxicity) in the data set with H9 [2] was over 100 µM. Further, the selectivity ratio in data set [3] was over 213.

In the case of `COc1ccc(C(=O)O)cc1NC(=O)c1c(N)cccc1S(=O)(=O)c1ccc([N+](=O)[O-])cc1`, the 50% effective concentration (EC50) in [1] is over 100 µM.

As for `COc1ccc(NC(=O)c2c(N)cccc2S(=O)(=O)c2ccc([N+](=O)[O-])cc2)cc1`, the EC50 in data set [1] was over 100 µM.

On to `COc1ccc(NC(=O)c2c(N)cccc2S(=O)(=O)c2ccc([N+](=O)[O-])cc2)c(OC)c1`, for which the EC50 in data set [1] is 3.58 µM. In the data set on H9 [2], the CC50 was over 100 µM. The selectivity ratio in data set [3] was over 27.9.

`COc1ccc(OC)c(NC(=O)c2c(N)cccc2S(=O)(=O)c2ccc([N+](=O)[O-])cc2)c1`: the EC50 in data set [1] amounted to 3.97 µM. Further, the CC50 in the data set with H9 [2] was over 200 µM. The selectivity ratio in data set [3] was over 50.4.

Regarding `COc1ccc(NC(=O)c2c(N)cccc2S(=O)(=O)c2ccc([N+](=O)[O-])cc2)cc1O`, the EC50 in data set [1] was over 100 µM.

As for `COc1ccc(OCCCO)cc1NC(=O)c1c(N)cccc1Sc1ccc([N+](=O)[O-])cc1`, the EC50 in data set [1] is over 100 µM.

For `COc1ccc(NC(=O)c2c(N)cccc2S(=O)(=O)c2ccc([N+](=O)[O-])cc2)cc1OC`, the EC50 in [1] was 15.5 µM. Moreover, in the data set on H9 [2], the half-maximal cytotoxic concentration (CC50) was over 100 µM. The selectivity ratio in [3] is over 6.45.

On to `COc1ccc(O)cc1NC(=O)c1c(N)ncnc1Sc1ccc([N+](=O)[O-])cc1`, for which the EC50 in data set [1] came out at 40.6 µM. Moreover, the CC50 in the data set on H9 [2] turned out to be 35.8 µM. In addition, the selectivity ratio in [3] came to 0.88.

`COc1ccc(OC)c(NC(=O)c2c(N)cccc2Sc2ccc([N+](=O)[O-])cc2)c1`: the EC50 in [1] was 4.05 µM. Also, in the data set with H9 [2], the CC50 was over 200 µM. In addition, the selectivity ratio in [3] was over 49.4.

Turning to `Nc1cccc(S(=O)(=O)c2ccc([N+](=O)[O-])cc2)c1C(=O)Nc1ccc(Cl)cc1F`, in [1], the EC50 was 10.3 µM. In the data set on H9 [2], the CC50 was over 100 µM. In addition, in data set [3], the selectivity ratio is over 9.71.

On to `COc1ccc(F)cc1NC(=O)c1c(N)cccc1Sc1ccc([N+](=O)[O-])cc1`, for which the EC50 in [1] worked out at 2.12 µM. For the same compound, in the data set with H9 [2], the CC50 was over 100 µM. The selectivity ratio in data set [3] is over 47.2.

With `Nc1ccn([C@@H]2CS[C@H](CO)O2)c(=O)n1` [LAMIVUDINE], the EC50 in data set [1] came out at 0.21 µM. Besides, in the data set on H9 [2], the 50% cytotoxic concentration (CC50) was over 200 µM. Also, the selectivity ratio in data set [3] is over 976.

For `Nc1cccc(S(=O)(=O)c2ccc([N+](=O)[O-])cc2)c1C(=O)Nc1cccc(O)c1`, the EC50 in data set [1] is over 100 µM.

Take `COc1cccc(NC(=O)c2c(N)cccc2S(=O)(=O)c2ccc([N+](=O)[O-])cc2)c1`: the EC50 in data set [1] was over 100 µM.

As for `Cc1cc(C)cc(NC(=O)c2c(N)cccc2S(=O)(=O)c2ccc([N+](=O)[O-])cc2)c1`, in data set [1], the EC50 worked out at 26.4 µM. In the data set with H9 [2], the CC50 was over 100 µM. In addition, the selectivity ratio in data set [3] is over 3.79.

As for `COc1ccccc1NC(=O)c1c(N)ncnc1Sc1ccc([N+](=O)[O-])cc1`, in [1], the EC50 came to 9.73 µM. The CC50 in the data set on H9 [2] is 32.9 µM. Further, the selectivity ratio in [3] is 3.38.

Consider `COc1ccc(OCCN2CCOCC2)cc1NC(=O)c1c(N)cccc1Sc1ccc([N+](=O)[O-])cc1`, for which, in [1], the EC50 is over 100 µM.

Regarding `COc1ccc(F)cc1NC(=O)c1c(N)ncnc1Sc1ccc([N+](=O)[O-])cc1`, the EC50 in [1] turned out to be 41.1 µM. Moreover, the CC50 in the data set with H9 [2] was 26.6 µM. Further, in [3], the selectivity ratio stood at 0.65.

For the compound `COc1ccc(F)cc1NC(=O)c1c(N)cccc1S(=O)(=O)c1ccc([N+](=O)[O-])cc1`, the EC50 in [1] was found to be 1.93 µM. For the same compound, the cytotoxic concentration (CC50) in the data set with H9 [2] came out at 89.6 µM. In addition, the selectivity ratio in data set [3] was found to be 46.4.

`COc1cc(NC(=O)c2c(N)cccc2S(=O)(=O)c2ccc([N+](=O)[O-])cc2)cc(OC)c1`: the EC50 in data set [1] was over 100 µM.

As to `Cc1cc(Br)ccc1NC(=O)c1c(N)cccc1S(=O)(=O)c1ccc([N+](=O)[O-])cc1`, in data set [1], the EC50 is over 100 µM.

Consider `COc1ccc(OCCO)cc1NC(=O)c1c(N)cccc1Sc1ccc([N+](=O)[O-])cc1`, for which, in data set [1], the EC50 was over 100 µM.

On to `COc1ccc(C(=O)O)cc1NC(=O)c1c(N)cccc1Sc1ccc([N+](=O)[O-])cc1`, for which the EC50 in data set [1] stood at 0.42 µM. In addition, in the data set with H9 [2], the CC50 is over 100 µM. In addition, the selectivity ratio in [3] was over 238.

Take `COc1ccc(O)cc1NC(=O)c1c(N)cccc1S(=O)(=O)c1ccc([N+](=O)[O-])cc1`: the EC50 in data set [4] stood at 3.74 µM; in [6] it was 8.4 µM; in data set [1] it was 0.07 µM; in [7], 4.39 µM; in [9], 3.02 µM; in data set [10], 46.4 µM. Moreover, in the data set on H9 [5], the result was Active. Also, the CC50 in the data set on H9 [2] is 259 µM. Also, the selectivity ratio in [3] came out at 3700. The Activity entry in data set [8] is “Dose-Dependent Effect”.

Consider `Nc1cccc(S(=O)(=O)c2ccc([N+](=O)[O-])cc2)c1C(=O)Nc1ccc(O)cc1`, for which, in data set [1], the EC50 was found to be 4.59 µM. Further, the CC50 in the data set with H9 [2] was found to be 32.5 µM.

Consider `COc1ccccc1NC(=O)c1c(N)cccc1S(=O)(=O)c1ccc([N+](=O)[O-])cc1`, for which the EC50 in [1] was found to be 0.34 µM. Also, the CC50 with H9 [2] was over 468 µM. Besides, in data set [3], the selectivity ratio was over 1380.

In the case of `COc1ccc(Cl)cc1NC(=O)c1c(N)ncnc1Sc1ccc([N+](=O)[O-])cc1`, the EC50 in data set [1] came out at 20 µM. The CC50 in the data set with H9 [2] was 2.22 µM. Moreover, in data set [3], the selectivity ratio came out at 0.11.

Regarding `COc1cc(O)ccc1NC(=O)c1c(N)cccc1S(=O)(=O)c1ccc([N+](=O)[O-])cc1`, the EC50 in data set [1] worked out at 5.77 µM. The CC50 in the data set with H9 [2] came out at 54.7 µM. Besides, the selectivity ratio in [3] turned out to be 9.48.
